In PubChem BioAssay AID602345 (The Scripps Research Institute Molecular Screening Center, 2012) one finds outcome data, which are given here for three compounds.

Structures are written as SMILES. The source made the active and inactive calls.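 The calls were made as follows: active = macrophage DAGL beta lipase probe labeling falls at least half after a 5 mg/kg dose in mice; inactive = 5 mg/kg yields less than half inhibition.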

This experiment deals with Diacylglycerol lipase-beta (Mus musculus) (UniProt Q91WC9). The experiment can be described thus: macrophage DAGLb activity after compound dosing – gel ABPP, in-gel fluorescence, mouse, peritoneal macrophages, in vivo study, late-stage follow-up (AID 602345). As to conditions: C57 mice i.p., gel ABPP HT-01. A digest of the protocol: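 Assay system: DAGLb in peritoneal macrophage membranes from thioglycollate-elicited C57 mice. Quantity: membrane protein 1 mg/mL. Probe or stimulus: HT-01 activity-based fluorescent probe, 1 µM final. Dosing: intraperitoneal 5, 10 or 20 mg/kg in saline/PEG300/ethanol (18/1/1). Times: 4 h dosing-to-harvest interval, 30 min probe labelling at 37 °C. Signal: SDS-PAGE in-gel fluorescence.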
Sequence of Diacylglycerol lipase-beta (Mus musculus) (Q91WC9 whole entry, looked up): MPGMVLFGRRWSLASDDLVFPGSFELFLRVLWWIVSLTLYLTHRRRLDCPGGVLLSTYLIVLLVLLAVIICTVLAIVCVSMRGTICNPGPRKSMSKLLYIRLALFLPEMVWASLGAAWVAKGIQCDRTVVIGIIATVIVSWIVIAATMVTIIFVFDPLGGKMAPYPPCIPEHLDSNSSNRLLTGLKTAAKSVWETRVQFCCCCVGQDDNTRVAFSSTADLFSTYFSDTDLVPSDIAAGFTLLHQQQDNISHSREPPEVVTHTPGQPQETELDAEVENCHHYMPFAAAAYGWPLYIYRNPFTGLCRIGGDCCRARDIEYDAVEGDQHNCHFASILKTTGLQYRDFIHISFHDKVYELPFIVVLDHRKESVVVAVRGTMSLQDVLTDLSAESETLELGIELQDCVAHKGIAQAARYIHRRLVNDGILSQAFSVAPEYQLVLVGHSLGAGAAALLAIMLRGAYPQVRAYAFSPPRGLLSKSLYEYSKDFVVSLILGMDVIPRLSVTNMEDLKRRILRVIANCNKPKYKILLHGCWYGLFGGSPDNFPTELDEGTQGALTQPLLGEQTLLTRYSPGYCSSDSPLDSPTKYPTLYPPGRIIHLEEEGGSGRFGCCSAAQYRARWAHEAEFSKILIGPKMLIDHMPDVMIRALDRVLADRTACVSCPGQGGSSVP

`COc1ccccc1-c1ccc(-c2cn(C(=O)N3CCCCC3Cc3ccccc3)nn2)cc1` (stereo not drawn): the outcome was active.

For `O=C(N1CCCCC1Cc1ccccc1)n1cc(-c2ccc(-c3ccccc3C(F)(F)F)cc2)nn1` (stereo not drawn), the result was active.

As for `O=C(N1CCCCC1Cc1ccccc1)n1cc(-c2ccc(-c3ccccc3)cc2)nn1` (stereo not drawn), the outcome was active.
